# NOD2 RIPK2 PPI – inhibitors of human NOD2-RIPK2 interaction. O43353. 0.38% of 360,000 active. inhibition, % at 4.98 µM. CHO BLA complementation NOD2-RIPK2, CCF4 ratio; in the data active means inhibition above about 21%;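 further: 0% = vehicle only and 100% = reference blocker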
# Target sequence (O43353 whole entry, looked up): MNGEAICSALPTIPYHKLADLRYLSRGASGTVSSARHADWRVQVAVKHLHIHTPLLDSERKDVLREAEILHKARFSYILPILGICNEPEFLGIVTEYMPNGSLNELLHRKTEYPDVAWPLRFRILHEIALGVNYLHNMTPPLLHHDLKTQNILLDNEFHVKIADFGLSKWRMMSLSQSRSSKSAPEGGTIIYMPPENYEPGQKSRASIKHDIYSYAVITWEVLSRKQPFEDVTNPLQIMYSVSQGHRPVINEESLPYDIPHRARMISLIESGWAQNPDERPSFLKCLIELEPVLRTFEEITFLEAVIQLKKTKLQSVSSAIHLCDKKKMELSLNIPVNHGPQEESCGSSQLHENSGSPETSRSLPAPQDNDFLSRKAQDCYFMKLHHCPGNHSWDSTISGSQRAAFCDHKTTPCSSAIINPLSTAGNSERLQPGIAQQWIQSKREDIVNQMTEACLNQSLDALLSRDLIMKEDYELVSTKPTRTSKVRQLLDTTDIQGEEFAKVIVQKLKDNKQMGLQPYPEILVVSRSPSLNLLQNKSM
# UPR XBP1 act – activators of adaptive arm of unfolded protein response (XBP1). CHO-XBP1 luciferase reporter, IRE1-XBP1 UPR activation, luminescence; percent of tunicamycin response, DMSO as zero. activation, % at 20 µM. 0.33% of 330,000 active. AID 463104;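 active means versus positive control, 20 µM dose yields 30% or more activation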;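 further: 100% = tunicamycin at 10 µg/mL and 0% = DMSO only wells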
#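 Test system: CHO-XBP1 luciferase reporter cells | Buffer or medium: Serum-containing F12 medium, 10% FBS | Schedule: 6 h compound exposure at 37 °C, 5% CO2 | Detection: Steady-Glo luciferase glow luminescence, 10 min after reagent addition | Read-out basis: Activation, % of tunicamycin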
# TLR4 MyD88 comp – TLR4-MyD88 interaction inhibition in cells; O00206+Q99836; HeLa CL3-4 TLR4/MyD88 BLA complementation, FRET ratio; inhibition, % at 8.4 µM; 0.18% of 200,000 active; AID 861; in the data active means inhibition above about 25%;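 further: 0% = vehicle and 100% = reference inhibitor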
# CHOP UPR activ – apoptotic UPR (CHOP) activation | CHO-CHOP luciferase reporter, luminescence; percent of tunicamycin response over DMSO baseline | activation, % at 10 µM | 0.34% of 330,000 active;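 active means at 10 µM dose, activation of 40% or more, normalized to positive control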;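 further: 100% = tunicamycin at 10 µg/mL and 0% = DMSO alone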
#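 Test system: CHO-CHOP cells, stable luciferase reporter of PERK-eIF2a-CHOP signalling | Quantity: 500 CHO-CHOP cells per well | Buffer or medium: F12 plus 10% serum | Compound dosing: 10 µM single point, 0.5% DMSO | Schedule: 6 h compound treatment, 37 °C | Signal: Luciferase luminescence | Control set: Tunicamycin high control, DMSO low control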
# TLR9-MyD88 inh – TLR9-MyD88 interaction inhibition. CHO BLA complementation TLR9-MyD88, CCF4 FRET ratio. Q9NR96+Q99836. AID 504734. inhibition, % at 4.98 µM. 0.21% of 340,000 active;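 active means inhibition above the mean over all tested compounds plus 3 SD, cut at about 21% in these data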;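 further: 0% = DMSO only wells and 100% = clavulanate BLA inhibitor control wells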
# CHOP inh – CHOP inhibition in unfolded protein response. CHO-K1 CHOP-promoter luciferase, tunicamycin-induced, 15-18 h. inhibition, % at 10 µM. 3.8% of 220,000 active;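 active means compounds that reduced the stress-induced luciferase reporter signal by more than about 70% of percent inhibition, limit read from the data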;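 further: 0% = tunicamycin plus vehicle and 100% = wells without tunicamycin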
# Active calls of the source: *; . = no result given. The entries come from a sample that favours hits as a whole.
SMILES,NOD2 RIPK2 PPI,UPR XBP1 act,TLR4 MyD88 comp,CHOP UPR activ,TLR9-MyD88 inh,CHOP inh
CC(C)(C)C1=CC=C(C(C)(C)C)C(=O)C1=O,.,3,.,49*,.,-105
Cc1ccc(C(=O)Nc2cccc(C(=O)N/N=C/c3ccc(O)cc3)c2)cc1,-3,-4,.,-1,2,.
Cc1cccc(-c2cc3c(nn2)-c2ccccc2C3=O)c1,1,0,4,0,-12,28
CN1N=C(c2ccc(Cl)cc2)CC(c2ccc(Cl)cc2)C1=O (stereo not drawn),0,-1,5,-1,6,24
CCN1C(=O)CSC1=NC12CC3CC(CC(C3)C1)C2,2,-4,-1,-3,6,38
CCCOc1cccc(-c2cc(C(=O)N/N=C/c3ccccn3)c3ccccc3n2)c1,-4,-2,.,296*,4,.
Cc1sc(NC(=O)c2oc3ccccc3c2C)c(C#N)c1C,1,0,-10,2,-4,15
COc1ccc(-c2noc(Cc3ccccc3OC)n2)cc1,5,2,-3,-1,-1,92*
c1ccc2c3c([nH]c2c1)-c1[nH]ncc1CC3,-4,2,-5,4,1,71*
O=S(=O)(c1cc(Cl)ccc1Br)N1CCCCC1,-5,-1,1,0,-5,55
Cc1ccc(C(=O)CN2C(=O)c3ccccc3S2(=O)=O)cc1,-7,-9,.,-9,-6,87*
Cc1snc2sc(C(=O)c3ccc(Br)cc3)c(N)c12,5,24,19,4,1,92*
CCc1ccc(N(CC)C(=O)c2ccc3c(Cl)c4c(nc3c2)CCC4)cc1,-10,-1,-6,1,4,87*
Cc1ccc(OCc2nnc(SCC(=O)CC(=O)Nc3ccccc3)o2)cc1,7,-3,-5,-2,8,73*
O=C(Nc1ccc2nc(-c3cccs3)c(-c3cccs3)nc2c1)NC1CC1,-3,-2,-1,0,-8,92*
NNC(=O)c1cccc(COc2ccc(Br)cc2)c1,-15,-3,-5,-1,6,10
Cc1cc2c(cc1C)CSC(c1ccc3ccccc3c1O)SC2,-3,-2,7,-2,-1,65
CC(=O)Nc1ccc(N)cc1,-1,-4,.,3,0,.
CN1C/C(=C\c2ccc(N3CCOCC3)cc2)C(=O)/C(=C/c2ccc(N3CCOCC3)cc2)C1,5,-1,2,2,6,-34
Cn1nc(C2CC2)cc1NC(=O)C1(C)CCN1C(=O)c1ccccc1CCc1ccccc1 (stereo not drawn),0,.,.,.,.,.
O=C(c1cc(-c2ccc(Br)cc2)nc2ccccc12)N1CCN(c2ccccc2O)CC1,-3,3,.,7,7,.
Cc1ccc(C(C)C)c(OCC(=O)NN=C2CCCCCCC2)c1,3,-1,-4,1,-18,83*
COc1ccc(CC2S/C(=N/N=C/c3ccccc3O)NC2=O)cc1 (stereo not drawn),-3,1,.,3,5,70*
C=CCC1(O)C(=O)N2C(=C1C(=O)N1CCOCC1)c1ccccc1CC2(C)C (stereo not drawn),-1,2,-18,-1,4,-2
O=C(Nc1cnccn1)Nc1ccc(Cl)cc1Cl,-19,4,-14,2,2,78*
SMILES,NOD2 RIPK2 PPI,UPR XBP1 act,TLR4 MyD88 comp,CHOP UPR activ,TLR9-MyD88 inh,CHOP inh
COc1cc(NC(=O)COC(=O)CCOc2ccc(C)cc2)cc(OC)c1,-13,-8,.,3,-8,.
Cc1cc(C(=O)COC(=O)c2cccnc2Cl)c(C)n1CC1CCCO1 (stereo not drawn),6,-14,-3,-8,5,80*
C/C(=N\NC(=O)COc1ccc(C(C)(C)C)cc1)c1cc2ccccc2o1,-12,4,3,5,2,74*
O=c1cc(O)c2ccccc2n1Cc1ccccc1F,-3,3,-3,-1,-10,17
CS(=O)(=O)N(Cc1ccc(C(=O)Nc2ccccc2Sc2ccccc2)cc1)c1ccccc1,-3,-2,2,-2,-13,77*
CCOc1ccc(N(CC(=O)Nc2cccc(OC)c2)S(=O)(=O)c2c(C)noc2C)cc1,0,-5,-11,0,-11,61
O=C(N/N=C/c1ccccc1OC(=O)c1ccc2c(c1)OCO2)c1cccc(F)c1,4,-1,9,0,0,0
O=C(Nc1cccc(C(F)(F)F)c1)N(Cc1ccc(Cl)cc1)CC(O)C(F)(F)F (stereo not drawn),-5,1,0,0,-1,74*
O=C(NC1=C(Nc2ccc(Cl)cc2)C(=O)c2ccccc2C1=O)c1ccccc1,-9,-2,-14,5,-4,-53
Nc1ccn(C2CSC(CO)O2)c(=O)n1 (stereo not drawn),3,.,.,.,.,.
CC1(C)COC(c2cccn2Cc2ccc(F)cc2Cl)=N1,4,0,8,1,-9,85*
COc1ccc(-c2nc(N)n(C(=O)Cc3ccccc3)n2)cc1,-1,0,-3,1,-20,49
COc1ccc(NS(=O)(=O)c2cccc(C(=O)NCC(c3ccco3)N3CCCC3)c2)cc1 (stereo not drawn),5,-2,.,0,-2,.
CCC(C)Sc1ccc(-c2nc3cc(C)ccn3c2NC2CCCCC2)cc1 (stereo not drawn),5,5,.,14,1,.
CC(C)CN(CC(C)C)C(=O)C12CCC(C)(C(=O)O1)C2(C)C (stereo not drawn),6,0,-7,2,2,29
CCOC(=O)C1=C(O)c2ccccc2C(=O)/C1=C\c1ccc(C)cc1,11,.,5,.,-4,-29
O=C(NNc1nc(Nc2ccccc2)nc(N2CCOCC2)n1)Nc1ccc(Cl)cc1,7,-4,9,1,1,95*
CCCCC1(Cc2ccc([N+](=O)[O-])cc2)C(=O)N(c2ccccc2)N(c2ccccc2)C1=O,4,0,-1,14,-4,77*
Cc1ccc(C)c(S(=O)(=O)N(C)C2CCS(=O)(=O)C2)c1 (stereo not drawn),4,-3,.,1,10,.
COC(=O)CCN(C1CCCCC1)S(=O)(=O)c1ccc(S(=O)(=O)NC2CCCCC2)cc1,9,-1,7,-3,-4,75*
CC(C)(C)n1nc(-c2ccc(Cl)cc2)c2c(N)ncnc21,0,17,0,-1,4,84*
CCC(C)[C@H](NC(=O)N1CC(=O)Nc2ccccc21)C(=O)N[C@H](C(=O)O)c1ccccc1 (stereo partly drawn),-6,0,.,-1,3,.
